Published values collected from several papers.
Each line is one published result; the experiments were not run side by side.
Cell line: A549
Read-out: cell growth or viability

| SMILES | assay | setting | endpoint | result |
| --- | --- | --- | --- | --- |
| C[C@H](N)C(=O)Nc1ccccc1/N=c1\cc(-c2ccc3c(c2)OCCO3)oc2c([N+](=O)[O-])cccc12 | CCK-8 | 1 µM | inhibition | 0.38% |
| O=C(Nc1cccc(-c2cn(Cc3ccc(Cl)cc3)nn2)c1)Nc1ccccc1Br | CCK-8 | 20 µM, 72 h | viability | 159% |
| C[C@H](N)C(=O)Nc1ccccc1/N=c1\cc(-c2ccc3c(c2)OCO3)oc2ccccc12 | CCK-8 | 1 µM | inhibition | -2.13% |
| Cc1ccccc1Cn1cc(-c2cccc(NC(=O)Nc3ccc(F)cc3)c2)nn1 | CCK-8 | 50 µM, 72 h | viability | 175% |
| CCCCn1cnc2ccc(-c3ccc(NC(=O)C4CCC4)nc3)cc2c1=O | CCK-8 | 72 h | IC50 | 3930 nM |
| NCC(=O)Nc1ccccc1/N=c1\cc(-c2ccc3c(c2)OCO3)oc2ccccc12 | CCK-8 | 1 µM | inhibition | -5.88% |
| CCCCC(=O)Nc1ccc(-c2ccc3ncn(CCCF)c(=O)c3c2)cn1 | CCK-8 | 72 h | IC50 | 1790 nM |
| O=C(Nc1cccc(-c2cn(Cc3ccc(Br)cc3)nn2)c1)Nc1ccccc1Br | CCK-8 | 20 µM, 72 h | viability | 130% |
| CCCCCCCCCCCCCCCCCCOc1cccc(CC(=O)OCC[N+](CC)(CC)CC)c1 | SRB | 10 µM | inhibition | 40% |
| O=C(NCc1cn(Cc2cccc(Cl)c2)nn1)Nc1ccc(Cl)cc1 | CCK-8 | 50 µM, 72 h | viability | 79.5% |
| CCC(=O)NCc1ccc(-c2cnc(C3CN(C(=O)c4cnc(NC(=O)[C@@H]5CC(C)(C)CN5)s4)C3)s2)c2ccccc12 | – | 14 days | GI50 | > 3 µM |
| COc1ccc(NC(=O)NCc2cn(Cc3ccc(Cl)cc3)nn2)cc1 | CCK-8 | 20 µM, 72 h | viability | 71.9% |
| NCCC(=O)Nc1ccccc1/N=c1\cc(-c2ccc3oc(N)nc3c2)oc2ccccc12 | CCK-8 | 1 µM | inhibition | 14.5% |
| O=C(Nc1ccc(Cl)cc1)Nc1ccc(-c2cn(Cc3cccc(Cl)c3)nn2)cc1 | CCK-8 | 20 µM, 72 h | viability | 64.6% |
| CCCCn1cnc2ccc(-c3ccc(NC(=O)C4CCCCC4)nc3)cc2c1=O | CCK-8 | 72 h | IC50 | 1280 nM |
| CCCCCCCCCCCCCCCCCCOc1ccccc1CC(=O)OCC[N+]1(C)CCCCC1 | SRB | 10 µM | inhibition | 57.8% |
| NCCC(=O)Nc1ccccc1/N=c1\cc(-c2ccc3nc(N)oc3c2)oc2cc(O)ccc12 | CCK-8 | 1 µM | inhibition | 23.2% |
| COc1ccc(NC(=O)NCc2cn(Cc3ccc(C)cc3)nn2)cc1 | CCK-8 | 50 µM, 72 h | viability | 71.5% |
| [NH2][Pt]([NH2])([Cl])[Cl] | SRB | – | GI50 | 4.9 µM |
| CCCCNC(=O)Nc1ccc(-c2ccc3ncn(CCCC)c(=O)c3c2)cn1 | CCK-8 | 72 h | IC50 | 1390 nM |
| COc1ccc(NC(=O)Nc2cccc(-c3cn(Cc4ccc(Br)cc4)nn3)c2)cc1 | CCK-8 | 20 µM, 72 h | viability | 152% |

| SMILES | assay | setting | endpoint | result |
| --- | --- | --- | --- | --- |
| O=C(Nc1ccc(Cl)cc1)Nc1cccc(-c2cn(Cc3cccc(Cl)c3)nn2)c1 | CCK-8 | 20 µM, 72 h | viability | 115% |
| COc1ccc(NC(=O)Nc2ccc(-c3cn(Cc4ccc(Br)cc4)nn3)cc2)cc1 | CCK-8 | 20 µM, 72 h | viability | 102% |
| COc1ccc2/c(=N/c3ccccc3NC(=O)[C@@H](N)C(C)(C)C)cc(-c3ccc4c(c3)OCCO4)oc2c1 | CCK-8 | 1 µM | inhibition | 6.77% |
| CCCCCCCCCCCCCCCCCCOc1cccc(CC(=O)OCC[N+]2(C)CCCC2)c1 | SRB | 10 µM | inhibition | 13.9% |
| N#CSCc1cc(=O)oc2cc(O)ccc12 | SRB | – | GI50 | 5.8 µM |
| CCCCn1cnc2ccc(-c3ccc(NC(=O)NCCC)nc3)cc2c1=O | CCK-8 | 72 h | IC50 | > 10000 nM |
| COc1ccc(NC(=O)Nc2ccc(-c3cn(Cc4cccc(Cl)c4)nn3)cc2)cc1 | CCK-8 | 50 µM, 72 h | viability | 91.2% |
| CCCCC(=O)Nc1ccc(-c2ccc3ncn(CC)c(=O)c3c2)cn1 | CCK-8 | 72 h | IC50 | 920 nM |
| CCCCCCCCCCCCCCCCCCOc1cccc(CC(=O)OCCC[N+](C)(C)C)c1 | SRB | 10 µM | inhibition | 16.2% |
| CCCn1cnc2ccc(-c3ccc(NC(=O)CNCC)nc3)cc2c1=O | CCK-8 | 72 h | IC50 | 3420 nM |
| O=C(Nc1ccccc1/N=c1\cc(-c2ccc3c(c2)OCO3)oc2ccccc12)N1CCOCC1 | CCK-8 | 1 µM | inhibition | 13.8% |
| O=C(Nc1ccc(Cl)cc1)Nc1ccc(-c2cn(Cc3ccc(Br)cc3)nn2)cc1 | CCK-8 | 50 µM, 72 h | viability | 78.8% |
| C[C@H](N)C(=O)Nc1ccccc1/N=c1\cc(-c2ccc3c(c2)OCCO3)oc2c(N)cccc12 | CCK-8 | 1 µM | inhibition | 0.27% |
| O=C(NCc1cn(Cc2ccc(Br)cc2)nn1)Nc1ccccc1Br | CCK-8 | 20 µM, 72 h | viability | 88.8% |
| CCCCCCCCCCCCCCCCCCOc1ccccc1CC(=O)OCC[N+]1(C)CCOCC1 | SRB | 10 µM | inhibition | 37.4% |
| COc1ccc(NC(=O)Nc2cccc(-c3cn(Cc4ccc(Cl)cc4)nn3)c2)cc1 | CCK-8 | 20 µM, 72 h | viability | 147% |
| C#CCn1cnc2ccc(-c3ccc(NC(=O)CCCC)nc3)cc2c1=O | CCK-8 | 72 h | IC50 | > 10000 nM |
| CCCCCCCCCCCCCCCCCCOc1ccc(CC(=O)OCC[N+](CC)(CC)CC)cc1 | SRB | 10 µM | inhibition | 21.2% |
| COc1ccc(NC(=O)NCc2cn(Cc3ccccc3C)nn2)cc1 | CCK-8 | 50 µM, 72 h | viability | 68% |
| O=C(Nc1ccc(Cl)cc1)Nc1cccc(-c2cn(Cc3ccc(Cl)cc3)nn2)c1 | CCK-8 | 50 µM, 72 h | viability | 101% |
